Measured values taken from PMC6044579 (ACS Omega, 2017).
Read-outs that look alike come from different tables or passages of the source.

Tests used:
HepG2 = test: MTT assay, HepG2 liver carcinoma cells; assay type: cell-based, human
Outline: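 HepG2 cells from ATCC, kept at 37 °C, 5% CO2, humidified air. Cells were exposed to the test compound at various concentrations, with DMSO as control, for 96 h. MTT (0.4 mg mL–1) was then added for 4 h. Medium was aspirated, formazan dissolved in DMSO, and absorbance read at 490 nm. IC50 was taken as the concentration giving 50% growth inhibition.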

SGC7901 = test: MTT assay, SGC7901 gastric carcinoma cells; assay type: cell-based, human; conditions: read-out: anticancer activity (IC50) SGC7901
Outline: (§1)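 ATCC-sourced human cells kept at 37 °C, 5% CO2, humidified air. Cells treated with test compound at various concentrations for 96 h; DMSO as control, cisplatin as positive control. MTT (0.4 mg mL–1) added for a further 4 h, medium aspirated, formazan dissolved in DMSO, absorbance read at 490 nm. IC50 taken as the concentration giving 50% growth inhibition.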

A549 = test: MTT assay, A549 cancerous alveolar epithelial cells; assay type: cell-based, human; conditions: read-out: anticancer activity (IC50) A549
Outline: as §1

[1] = UV-vis absorption spectra; assay type: physicochemical; conditions: ethanol as the solvent
Outline: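 Absorption spectra taken in 1.0 cm quartz cells in anhydrous ethanol at room temperature. Ethanolic compound solution (25 μg mL–1 before dilution) made up in a 10 mL volumetric flask and equilibrated 2 min before measurement.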

[2] = Fluorescence spectra and quantum yield; assay type: physicochemical; conditions: for λem – λabs, Stokes shift / λem, emission wavelength / λex, best excitation wavelength / ε × Φ, fluorescent brightness: ethanol as the solvent; for Φ, quantum yield: ethanol, rhodamine as the reference
Outline: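 Emission spectra recorded with xenon lamp excitation in 1.0 cm quartz cells at room temperature, excitation and emission slits 5.0 nm. Ethanolic compound solution (25 μg mL–1 before dilution) diluted in a 10 mL flask with buffer solutions, pH set with dilute HCl or NaOH, then equilibrated 2 min. Quantum yield in anhydrous ethanol from integrated emission relative to rhodamine 6G standard (5.0 μg mL–1 in anhydrous ethanol).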

MRC-5 = test: MTT assay, MRC-5 diploid fibroblasts; assay type: cell-based, human; conditions: read-out: anticancer activity (IC50) MRC-5
Outline: as §1

HT29 = test: MTT assay, HT29 colorectal cancer cells; assay type: cell-based, human; conditions: read-out: anticancer activity (IC50) HT29
Outline: as §1

[3] = test system: HepG2 liver carcinoma cells; test: Clonogenic assay for long-term anticancer activity; assay type: cell-based, human; conditions: HepG2, 18 h exposure, colonies counted after 10 days
Outline: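 HepG2 cells seeded at 2 × 10^5 per well and attached overnight, then exposed 18 h to test compound at 0.01, 0.1, 1 or 10 μM, with vehicle alone as control. Replated at 700 cells/well in triplicate and grown 10 days at 37 °C, 5% CO2. Washed in ice-cold PBS, fixed in cold methanol 20 min, stained with 0.5% methylene blue 30 min; colonies of >50 cells counted. IC50 estimated from mean treated/untreated colony ratio.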

Cyclic voltammetry = assay type: physicochemical; conditions: anhydrous ethanol, 1.0 × 10^–4 M, Fc/Fc^+ internal standard
Outline: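 Three-electrode cell: Pt foil working electrode, Pt wire counter electrode, Ag/AgCl reference. Fc/Fc+ couple served as internal standard.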

[4] = Homo sapiens, HepG2, 96 h, read-out: anticancer activity (IC50) HepG2, MTT assay, liver carcinoma cells, 96 h incubation
[5] = read-out: anticancer activity (IC50) HepG2, MTT assay, liver carcinoma cells, 96 h incubation

Row | IC50 (HepG2; [4]) [µM] | IC50 (SGC7901; Homo sapiens, SGC-7901, 96 h) [µM] | IC50 (A549; Homo sapiens, A549, 96 h) [µM] | λabs, maximal absorption wavelength [1] [nm] | λem – λabs, Stokes shift [2] [nm] | λem, emission wavelength [2] [nm] | λex, best excitation wavelength [2] [nm] | Φ, quantum yield [2] | IC50 (HT29; Homo sapiens, HT-29, 96 h) [µM] | ε, absorption coefficient [1] [mL mg^–1 cm^–1] | ε × Φ, fluorescent brightness [2] [mL mg^–1 cm^–1] | IC50, colony-forming ratio [3] [µM] | first onset of reduction (Cyclic voltammetry) [V] | reversible reduction wave (Cyclic voltammetry) [V] | SMILES | IC50 (MRC-5; Homo sapiens, MRC5, 96 h) [µM] | IC50 (HepG2; [5]) [µM] | IC50 (MRC-5; MTT assay, diploid fibroblasts (normal cells), 96 h incubation) [µM] | IC50 (HT29; MTT assay, colorectal cancer cells, 96 h incubation) [µM] | IC50 (SGC7901; MTT assay, gastric carcinoma cells, 96 h incubation) [µM] | IC50 (A549; MTT assay, cancerous alveolar epithelial cells, 96 h incubation) [µM]
1 | > 100 | > 100 | > 100 | 440.5 | 79.0 | 519.5 | 464.0 | 0.476 |  |  |  |  |  |  | COc1ccc(C(=O)C2=C3NCCCN3C3Oc4ccc(F)cc4C(=O)C3=C2)cc1 (centres unmarked) [3ac, 9-Fluoro-5-(4-methoxybenzoyl)-2,3,4,12a-tetrahydro-1H,7H-chromeno[3′,2′:5,6]pyrido-[1,2-a]pyrimidin-7-one] |  |  |  |  |  | 
2 | 30.9 | 18.7 | 34.3 | 440.0 | 80.0 | 520.0 | 449.0 | 0.464 | 26.9 | 50.07 | 23.23 |  |  |  | COc1ccc(C(=O)C2=C3NCCCN3C3Oc4ccc(Cl)cc4C(=O)C3=C2)cc1 (centres unmarked) [3ad, 9-Chloro-5-(4-methoxybenzoyl)-2,3,4,12a-tetrahydro-1H,7H-chromeno[3′,2′:5,6]pyrido-[1,2-a]pyrimidin-7-one] | 34.9 |  |  |  |  | 
3 | 15.4 | 17.8 | 27.5 | 441.5 | 79.0 | 520.5 | 466.0 | 0.428 | 18.8 | 23.56 | 10.08 |  |  |  | COc1ccc(C(=O)C2=C3NCCCN3C3Oc4ccc(Br)cc4C(=O)C3=C2)cc1 (centres unmarked) [3ae, 9-Bromo-5-(4-methoxybenzoyl)-2,3,4,12a-tetrahydro-1H,7H-chromeno[3′,2′:5,6]pyrido-[1,2-a]pyrimidin-7-one] | 31.3 |  |  |  |  | 
4 | 18.9 | 26.7 | 39.6 | 442.0 | 83.5 | 525.5 | 461.0 | 0.671 | 29.8 | 111.53 | 74.72 |  |  |  | COc1ccc(C(=O)C2=C3NCCCCN3C3Oc4ccc(F)cc4C(=O)C3=C2)cc1 (centres unmarked) [3fc, 10-Fluoro-6-(4-methoxybenzoyl)-1,2,3,4,5,13a-hexahydro-8H-chromeno[3′,2′:5,6]pyrido-[1,2-a][1,3]diazepin-8-one] | 48 |  |  |  |  | 
5 | 11.2 | 14.8 | 33.5 | 443.0 | 83.0 | 526.0 | 470.0 | 0.663 | 26.8 | 81.07 | 53.75 | 5.99 | −1.04 | −1.19 | COc1ccc(C(=O)C2=C3NCCCCN3C3Oc4ccc(Cl)cc4C(=O)C3=C2)cc1 (centres unmarked) [3fd, 10-Chloro-6-(4-methoxybenzoyl)-1,2,3,4,5,13a-hexahydro-8H-chromeno[3′,2′:5,6]pyrido-[1,2-a][1,3]diazepin-8-one] | 33.1 |  |  |  |  | 
6 | < 10 | 13.5 | 27.5 | 443.5 | 82.5 | 526.0 | 470.0 | 0.329 | 13.3 | 113.48 | 37.33 |  |  |  | COc1ccc(C(=O)C2=C3NCCCCN3C3Oc4ccc(Br)cc4C(=O)C3=C2)cc1 (centres unmarked) [3fe, 10-Bromo-6-(4-methoxybenzoyl)-1,2,3,4,5,13a-hexahydro-8H-chromeno[3′,2′:5,6]pyrido-[1,2-a][1,3]diazepin-8-one] | 34.8 | 9.5 |  |  |  | 
7 |  |  |  |  |  |  |  |  |  |  |  |  |  |  | N.N.[Cl][Pt][Cl] [DDP, Cisplatin, reference compound] |  | 3 | 8.2 | 14.3 | 2.3 | 8.4
